Calls of active or inactive are those of the source. No cut-off for these calls is given here.
Legend:
[1] = species: Homo sapiens; test: (§1) Selectivity ratio of IC50 for PI3Kgamma (unknown origin) using PIP2:3PS peptide as substrate preincubated for 15 mins followed by ATP addition at Km concentration and further incubated for 120 mins by ADP-Glo assay to IC50 for PI3Kalpha (unknown origin) using PIP2:3PS peptide as substrate preincubated for 15 mins followed by ATP addition at Km concentration and further incubated for 150 mins by ADP-Glo assay
[2] = Inhibition of PI3K in human MCF7 cells assessed as reduction in AKT phosphorylation at residue S473 incubated for 2 hrs followed by insulin addition by ELISA; format: cell-based; conditions: MCF7, 2 h
[3] = molecular target: Phosphatidylinositol 4,5-bisphosphate 3-kinase catalytic subunit alpha isoform (Homo sapiens, UniProt P42336); test: Inhibition of PI3Kalpha (unknown origin) using PIP2:3PS peptide as substrate preincubated for 15 mins followed by ATP addition at Km concentration and further incubated for 150 mins by ADP-Glo assay
[4] = Toxicity in BALB/c nude mouse xenografted with PI3KCA mutant human BT474 cells at 30 mg/kg, po administered once daily; format: organism-based, BT-474; conditions: in vivo
Outline: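 Balb/c nude mice bearing BT-474 subcutaneous xenografts. Oral dosing at 30 mg/kg once daily.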

[5] = Dose normalized AUC (0 to last) in BALB/c mouse at 10 mg/kg, po by HPLC analysis; format: ADME, organism-based; conditions: in vivo
[6] = species: Homo sapiens; test: as §1, with “PI3Kbeta” for “PI3Kgamma”
[7] = Cmax in BALB/c mouse at 10 mg/kg, po by HPLC analysis; format: ADME, organism-based; parameters: dose 10 mg/kg, route oral; conditions: in vivo
[8] = species: Homo sapiens; test: as §1, with “PI3Kdelta” for “PI3Kgamma”
[9] = test system: BT-474; test: Antitumor activity against PI3KCA mutant human BT474 cells xenografted in BALB/c nude mouse assessed as tumor growth inhibition at 10 to 20 mg/kg, po administered once daily for 21 days by caliper method; format: functional, organism-based
Outline: (§2)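 BT-474 (PIK3CA mutant human breast ductal carcinoma) subcutaneous xenografts in Balb/c nude mice. Oral dosing once daily for 21 days. Vehicle 0.5% MC + 0.2% Tween 80. Read-out is tumor growth inhibition.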

[10] = test system: BT-474; test: Antitumor activity against PI3KCA mutant human BT474 cells xenografted in BALB/c nude mouse assessed as tumor growth inhibition at 30 mg/kg, po administered once daily for 21 days by caliper method relative to control; format: functional; conditions: BT-474, po, 504 h, read-out: TGI; outline: as §2
[11] = Oral bioavailability in BALB/c mouse at 10 mg/kg by HPLC analysis; format: ADME, organism-based; conditions: in vivo
[12] = Clearance in BALB/c mouse at 1 mg/kg, […] by HPLC analysis; format: ADME, organism-based; conditions: in vivo
[13] = test system: SK-OV-3; test: Antitumor activity against human SKOV3 cells xenografted in BALB/c nude mouse assessed as tumor growth inhibition at 10 to 100 mg/kg, po via gavage administered once daily and measured after 28 days by caliper method; format: functional, organism-based
Outline: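 SKOV-3 ovarian carcinoma subcutaneous xenografts in mice. Oral gavage once daily for 28 days at 10, 30 and 100 mg kg–1 day–1. Read-out is tumor growth inhibition.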

[14] = test system: BT-474; test: Antitumor activity against PI3KCA mutant human BT474 cells xenografted in BALB/c nude mouse assessed as tumor growth inhibition at 30 mg/kg, po administered once daily and measured after 30 days by caliper method relative to control; format: functional; conditions: BT-474, po, 720 h, read-out: TGI

Sequence of Phosphatidylinositol 4,5-bisphosphate 3-kinase catalytic subunit alpha isoform (P42336 whole entry, canonical isoform): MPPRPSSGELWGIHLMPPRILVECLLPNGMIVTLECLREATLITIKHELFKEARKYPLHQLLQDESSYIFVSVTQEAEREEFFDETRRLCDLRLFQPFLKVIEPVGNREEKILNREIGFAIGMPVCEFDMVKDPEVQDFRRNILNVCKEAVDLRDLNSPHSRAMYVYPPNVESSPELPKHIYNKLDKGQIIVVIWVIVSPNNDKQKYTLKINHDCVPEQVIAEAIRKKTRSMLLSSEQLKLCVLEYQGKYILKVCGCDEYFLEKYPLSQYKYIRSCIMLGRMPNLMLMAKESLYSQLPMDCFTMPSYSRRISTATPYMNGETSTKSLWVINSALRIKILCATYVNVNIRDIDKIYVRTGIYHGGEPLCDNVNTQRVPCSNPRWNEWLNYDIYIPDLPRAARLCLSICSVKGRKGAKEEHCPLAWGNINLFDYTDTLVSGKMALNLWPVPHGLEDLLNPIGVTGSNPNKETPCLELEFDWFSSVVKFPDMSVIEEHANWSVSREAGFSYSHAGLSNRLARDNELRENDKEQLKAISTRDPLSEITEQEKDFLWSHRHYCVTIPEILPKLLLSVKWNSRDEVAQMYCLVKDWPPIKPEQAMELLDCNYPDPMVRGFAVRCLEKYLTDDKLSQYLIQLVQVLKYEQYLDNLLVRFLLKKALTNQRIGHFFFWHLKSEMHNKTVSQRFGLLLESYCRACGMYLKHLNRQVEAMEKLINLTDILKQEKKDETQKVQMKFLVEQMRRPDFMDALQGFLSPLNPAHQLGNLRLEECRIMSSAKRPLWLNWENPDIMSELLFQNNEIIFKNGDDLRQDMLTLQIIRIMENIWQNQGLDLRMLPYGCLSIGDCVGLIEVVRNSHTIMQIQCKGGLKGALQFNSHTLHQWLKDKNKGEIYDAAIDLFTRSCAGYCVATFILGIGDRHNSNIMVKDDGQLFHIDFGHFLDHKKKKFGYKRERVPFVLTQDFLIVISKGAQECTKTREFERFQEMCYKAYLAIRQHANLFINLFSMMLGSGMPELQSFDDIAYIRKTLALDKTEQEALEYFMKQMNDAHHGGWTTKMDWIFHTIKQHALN

Row | Structure (SMILES) | Ratio IC50 [1] | IC50 [2] [nM] | IC50 [3] [nM] | Activity [4] | AUClast/dose [5] | Ratio IC50 [6] | Cmax [7] [µM] | Ratio IC50 [8] | TGI [9] | inhibition in vivo at 30 mg/kg [10] [%] | bioavailability [11] [%] | CL/F [12] [mL/min/kg] | TGI [13] | inhibition in vivo at 30 mg/kg [14] [%]
1 | CNC(=O)[C@H](C)Cn1cnc2ccc(-c3cnc(OC)c(NS(=O)(=O)c4ccc(Cl)cc4Cl)c3)cc2c1=O | 10.8 | 13.4 | 2.1 | Toxic | 6260 nM·h | 131 | 37 | 5.38 | inactive | – | – | – | – | –
2 | CNC(=O)[C@H](C)Cn1cnc2ccc(-c3cnc(OC)c(NS(=O)(=O)c4cccc(C(F)(F)F)c4)c3)cc2c1=O | 10.4 | 87.1 | 4.4 | – | 2020 nM·h | 155 | 24.7 | 5.79 | – | 41.1 | 9 | 9 | – | –
3 | COc1ncc(-c2ccc3ncn(C[C@@H](C)C(N)=O)c(=O)c3c2)cc1NS(=O)(=O)c1ccc(F)cc1Cl | 7.38 | 17.1 | 2 | – | 1631 nM.hr/(mg/kg) | 83.2 | 4.45 | 5.03 | – | – | 56.2 | 9.8 | inactive | –
4 | CNC(=O)[C@H](C)Cn1cnc2ccc(-c3cnc(OC)c(NS(=O)(=O)c4cccc(Cl)c4Cl)c3)cc2c1=O | 8.87 | 0.45 | 1.1 | Toxic | 5700 nM·h | 175 | 24 | 11.6 | inactive | – | – | – | – | –
5 | Cc1nc(NC(=O)N2CCC[C@H]2C(N)=O)sc1-c1ccnc(C(C)(C)C(F)(F)F)c1 [ALPELISIB] | – | – | – | – | – | – | – | – | – | – | – | – | – | 80.2
